{"source": "ChEMBL document CHEMBL4513216", "about": "“Probing the Open Global Health Chemical Diversity Library for Multistage-Active Starting Points for Next-Generation Antimalarials” (ACS Infect Dis, 2020)", "experiment": "Toxicity liver stage against HepG2, at 10uM", "assay_type": "cell-based", "parameters": "test concentration 10 uM, cell line HepG2-A16-CD81EGFP", "settings": "human, HepG2-A16-CD81EGFP cells; read-out: INHIBITION", "in_short": "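Uninfected HepG2-A16-CD81EGFP cells, 3 × 10^3 per well, 1536-well, plated on prespotted compound at 10 μM final, parasite-free screening media added to match infected plates; puromycin 10 μM positive, DMSO 0.5% negative; run in parallel with 48 h PbLuc assay at 37 °C, 5% CO2; viability by CellTiter-Glo luminescence, normalized to controls.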"}
{"smiles": "CC(C)(C)CN1CC(O)CN(C(=O)c2cccc(C(F)(F)F)c2)CC1=O", "note": "(stereo unspecified)", "values": [{"measurement": "cytotoxicity at 10 µM", "result": 5.99, "unit": "%"}]}
{"smiles": "CC[C@H](C)[C@H](NC(=O)c1ccc(-n2cnnn2)cc1)C(=O)OC", "values": [{"measurement": "cytotoxicity at 10 µM", "result": 9.09, "unit": "%"}]}
{"smiles": "Cc1cnc2n(c1=O)C(CC(=O)NCc1ccc(Cl)cc1)CS2", "note": "(stereo unspecified)", "values": [{"measurement": "cytotoxicity at 10 µM", "result": -5.55, "unit": "%"}]}
{"smiles": "COC(=O)c1ccc(S(=O)(=O)NC2CNC(=O)C2)cc1", "note": "(stereo unspecified)", "values": [{"measurement": "cytotoxicity at 10 µM", "result": -7.27, "unit": "%"}]}
{"smiles": "O=C(c1ccco1)N(CC(F)(F)F)C1CCOCC1", "values": [{"measurement": "cytotoxicity at 10 µM", "result": -12.3, "unit": "%"}]}
{"smiles": "Cn1cc(-c2nc(C3CCN(CC4CC4)CC3)cc3c2ncn3C)cn1", "values": [{"measurement": "cytotoxicity at 10 µM", "result": -1.86, "unit": "%"}]}
{"smiles": "CC(C)CCNc1c(C#N)c2c(c3nncn13)CN(C)CC2", "values": [{"measurement": "cytotoxicity at 10 µM", "result": 9.26, "unit": "%"}]}
{"smiles": "C=C/C=c1\\c(=C/C)oc2c(NCc3ccccc3)ncnc12", "values": [{"measurement": "cytotoxicity at 10 µM", "result": 21.3, "unit": "%"}]}
{"smiles": "Nc1nnc(Cn2nnc(-c3ccccc3F)n2)s1", "values": [{"measurement": "cytotoxicity at 10 µM", "result": 3.09, "unit": "%"}]}
{"smiles": "Cc1cc(C)n(-c2nc(C(=O)NCCN3CCC(C)CC3)cs2)n1", "values": [{"measurement": "cytotoxicity at 10 µM", "result": 10.2, "unit": "%"}]}
{"smiles": "Cc1ccc(Nc2nccc(C3CN(C(C)C)C3)n2)nc1", "values": [{"measurement": "cytotoxicity at 10 µM", "result": -26.2, "unit": "%"}]}
{"smiles": "CN1CCCC[C@@H]2[C@H]1[C@@H](c1ccccc1)CCN2S(=O)(=O)N1CCCC1", "values": [{"measurement": "cytotoxicity at 10 µM", "result": -1.03, "unit": "%"}]}
{"smiles": "CC(C)C(=O)N1CCC(n2nc(-c3ccco3)ccc2=O)CC1", "values": [{"measurement": "cytotoxicity at 10 µM", "result": -2.44, "unit": "%"}]}
{"smiles": "Cc1nc2cc(C3CCN(Cc4ccccc4F)C3)nn2c(O)c1C", "note": "(stereo unspecified)", "values": [{"measurement": "cytotoxicity at 10 µM", "result": 5.52, "unit": "%"}]}
{"smiles": "Cc1cc(C(F)(F)F)c2c(C3CCN(S(=O)(=O)N(C)C)CC3)noc2n1", "values": [{"measurement": "cytotoxicity at 10 µM", "result": 3.63, "unit": "%"}]}
{"smiles": "CC(C)(C)n1ncc(NCc2ccccc2)c(Cl)c1=O", "values": [{"measurement": "cytotoxicity at 10 µM", "result": 55.8, "unit": "%"}]}
{"smiles": "CCCc1nn(Cc2csc(CC)n2)c(=O)o1", "values": [{"measurement": "cytotoxicity at 10 µM", "result": -43.1, "unit": "%"}]}
{"smiles": "Cn1cnc2c1CCN(c1ccnc(-c3ccccc3)n1)C2", "values": [{"measurement": "cytotoxicity at 10 µM", "result": 7.51, "unit": "%"}]}
{"smiles": "COCc1nc(-c2ccc(S(=O)(=O)N3CCCC3)cc2)cs1", "values": [{"measurement": "cytotoxicity at 10 µM", "result": -49.8, "unit": "%"}]}
{"smiles": "COCCN1CCC(CNc2nc3ccccc3o2)CC1", "values": [{"measurement": "cytotoxicity at 10 µM", "result": -53.6, "unit": "%"}]}
{"smiles": "CN1CCC(N(Cc2ccco2)S(=O)(=O)c2ccc(Br)cc2Cl)CC1", "values": [{"measurement": "cytotoxicity at 10 µM", "result": -12.8, "unit": "%"}]}
{"smiles": "COC(=O)NCC(=O)N1CCCC1c1nc(-c2ccccc2F)c[nH]1", "note": "(stereo unspecified)", "values": [{"measurement": "cytotoxicity at 10 µM", "result": 8.01, "unit": "%"}]}
{"smiles": "CC(=O)N1CCc2ccccc2C1CC(=O)NCc1nnc(C)o1", "note": "(stereo unspecified)", "values": [{"measurement": "cytotoxicity at 10 µM", "result": 5.8, "unit": "%"}]}
{"smiles": "Cc1ccc(C(C)NC(=O)N2CCCN(CC(F)F)CC2)s1", "note": "(stereo unspecified)", "values": [{"measurement": "cytotoxicity at 10 µM", "result": 3.44, "unit": "%"}]}
{"smiles": "COC(=O)CN(C(=O)c1cc(C)c(F)cc1F)c1cccc(C)n1", "values": [{"measurement": "cytotoxicity at 10 µM", "result": 6.9, "unit": "%"}]}
{"smiles": "CC(=O)c1cccc(NC(=O)N(CC(F)F)C2CC2)c1", "values": [{"measurement": "cytotoxicity at 10 µM", "result": 2.08, "unit": "%"}]}
{"smiles": "CC1CN(c2ncnc3sccc23)CCN1c1nccs1", "note": "(stereo unspecified)", "values": [{"measurement": "cytotoxicity at 10 µM", "result": 32.1, "unit": "%"}]}
{"smiles": "CSCC(=O)N1CCN(CC(O)C(C)(C)C)CC1", "note": "(stereo unspecified)", "values": [{"measurement": "cytotoxicity at 10 µM", "result": -5.66, "unit": "%"}]}
{"smiles": "CCOC1CCN(C(=O)NCc2ccc(CN3CCOCC3)cc2)CC1", "values": [{"measurement": "cytotoxicity at 10 µM", "result": 7.31, "unit": "%"}]}
{"smiles": "COc1cc2c(cc1CNCc1cccnc1OC)OC(C)C2", "note": "(stereo unspecified)", "values": [{"measurement": "cytotoxicity at 10 µM", "result": 3.67, "unit": "%"}]}
{"smiles": "Cc1occc1C(=O)NCC(=O)N(C)CCCOc1ccccc1", "values": [{"measurement": "cytotoxicity at 10 µM", "result": -50.2, "unit": "%"}]}
{"smiles": "Cc1ccc(C(C)(C)CNC(=O)NC(C)Cn2cncn2)cc1", "note": "(stereo unspecified)", "values": [{"measurement": "cytotoxicity at 10 µM", "result": 3.09, "unit": "%"}]}
{"smiles": "CC(CNC(=O)CCCc1ccccn1)c1ccsc1", "note": "(stereo unspecified)", "values": [{"measurement": "cytotoxicity at 10 µM", "result": 7.42, "unit": "%"}]}
{"smiles": "CCS(=O)(=O)Cc1nnnn1-c1ccccc1", "values": [{"measurement": "cytotoxicity at 10 µM", "result": 2.7, "unit": "%"}]}
{"smiles": "CCc1nc(C2NC3(CCCC3)C(=O)N2CC2CC2)cs1", "note": "(stereo unspecified)", "values": [{"measurement": "cytotoxicity at 10 µM", "result": -1.09, "unit": "%"}]}
{"smiles": "C=C(C)CN1CCCC1c1nc(Cc2ccc(F)cc2)no1", "note": "(stereo unspecified)", "values": [{"measurement": "cytotoxicity at 10 µM", "result": -4.9, "unit": "%"}]}
{"smiles": "CCc1noc(C(C)N2CCN(c3ncnc4sccc34)CC2)n1", "note": "(stereo unspecified)", "values": [{"measurement": "cytotoxicity at 10 µM", "result": 56.3, "unit": "%"}]}
{"smiles": "CCc1noc(CS(=O)(=O)Cc2ccccc2C)n1", "values": [{"measurement": "cytotoxicity at 10 µM", "result": 16.8, "unit": "%"}]}
{"smiles": "CCN(CCCNC(=O)c1ccc(C)[nH]c1=O)S(C)(=O)=O", "values": [{"measurement": "cytotoxicity at 10 µM", "result": -8.01, "unit": "%"}]}
{"smiles": "Cc1ccc(C(CNCc2ncc[nH]2)N2CCOCC2)s1", "note": "(stereo unspecified)", "values": [{"measurement": "cytotoxicity at 10 µM", "result": 12, "unit": "%"}]}
{"smiles": "Cc1nc2c(c(C)c1CC(=O)Nc1ccccc1F)c(=O)[nH]n2C", "values": [{"measurement": "cytotoxicity at 10 µM", "result": 0.177, "unit": "%"}]}
{"smiles": "COC1CCN(C(=O)C2CC(=O)N(c3ccccc3Br)C2)CC1", "note": "(stereo unspecified)", "values": [{"measurement": "cytotoxicity at 10 µM", "result": -3.57, "unit": "%"}]}
{"smiles": "O=C(CCCn1cncn1)NC1(c2ccc(Cl)cc2)CCC1", "values": [{"measurement": "cytotoxicity at 10 µM", "result": 6.66, "unit": "%"}]}
{"smiles": "CC(C)c1ocnc1C(=O)NC1(c2cccc(F)c2)CCOCC1", "values": [{"measurement": "cytotoxicity at 10 µM", "result": 6.81, "unit": "%"}]}
{"smiles": "CN(C)C(=O)c1cc(S(=O)(=O)N2CCCC2Cn2ccnc2)cn1C", "note": "(stereo unspecified)", "values": [{"measurement": "cytotoxicity at 10 µM", "result": 12.2, "unit": "%"}]}
{"smiles": "Cc1ccc(C(N)c2cccs2)cc1", "note": "(stereo unspecified)", "values": [{"measurement": "cytotoxicity at 10 µM", "result": -0.367, "unit": "%"}]}
{"smiles": "COc1ncc(Cl)c(NCc2ccc([S+](C)[O-])cc2)n1", "note": "(stereo unspecified)", "values": [{"measurement": "cytotoxicity at 10 µM", "result": -4.18, "unit": "%"}]}
{"smiles": "CCCNC(=O)CN1CCOC(CC)C1", "note": "(stereo unspecified)", "values": [{"measurement": "cytotoxicity at 10 µM", "result": 2.98, "unit": "%"}]}
{"smiles": "CC(C)c1nsc(N2CCCOCC2)n1", "values": [{"measurement": "cytotoxicity at 10 µM", "result": -7.86, "unit": "%"}]}
{"smiles": "COc1cccc(CN(C)C(=O)c2ccc(NC(C)=O)s2)c1OC", "values": [{"measurement": "cytotoxicity at 10 µM", "result": 0.23, "unit": "%"}]}
{"smiles": "CNC(=O)c1ccc(OC)c(NCc2ncc(-c3cccs3)o2)c1", "values": [{"measurement": "cytotoxicity at 10 µM", "result": 14, "unit": "%"}]}
{"smiles": "Fc1ccc(OCCNC2CCN(Cc3ccncc3)CC2)c(F)c1", "values": [{"measurement": "cytotoxicity at 10 µM", "result": -11.1, "unit": "%"}]}
{"smiles": "CC(CCN(C)C)NC(=O)N1CCSC(C)(C)C1", "note": "(stereo unspecified)", "values": [{"measurement": "cytotoxicity at 10 µM", "result": 5.4, "unit": "%"}]}
{"smiles": "CSCCC(NC(=O)c1ccc2ccccc2n1)C(=O)N(C)C", "note": "(stereo unspecified)", "values": [{"measurement": "cytotoxicity at 10 µM", "result": -12, "unit": "%"}]}
{"smiles": "CCC(O)CN(C)Cc1nnc2ccccn12", "note": "(stereo unspecified)", "values": [{"measurement": "cytotoxicity at 10 µM", "result": -26.7, "unit": "%"}]}
{"smiles": "CC(C)(C)c1cnc(CN2CCC(NC(=O)NC3CCCCC3)CC2)o1", "values": [{"measurement": "cytotoxicity at 10 µM", "result": -3.73, "unit": "%"}]}
